Source: ChEMBL document CHEMBL5518184, “Structural basis for specific inhibition of salicylate synthase from Mycobacterium abscessus” (Eur J Med Chem, 2024)

Key:
[1] = tested on: Mycobacteroides abscessus; experiment: Inhibition of Mycobacterium abscessus ATCC 19977 salicylate synthase expressed in Escherichia coli BL21 (DE3) cells using chorismic acid as substrate assessed as residual activity at 100 uM by fluorimetric assay relative to control
Outline: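 Enzyme purified by IMAC and gel filtration, used at 1–2 μM in 50 mM Hepes pH 7.5 with 5 mM MgCl₂ at 37 °C. Reaction started with 50 μM chorismic acid; fluorescence read at Ex 305 / Em 420 nm. Compound tested at a fixed 100 μM; percent residual activity recorded.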

[2] = tested on: Mycobacterium tuberculosis; experiment: Inhibition of Mycobacterium tuberculosis salicylate synthase expressed in Escherichia coli BL21 cells using chorismic acid as substrate assessed as residual activity at 100 uM by fluorimetric assay relative to control
Outline: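 Recombinant His-purified enzyme (IMAC plus gel filtration), 1–2 μM, in 50 mM Hepes pH 7.5, 5 mM MgCl₂ at 37 °C. Reaction started with chorismic acid at a subsaturating 50 μM. Compound tested at a fixed 100 μM. Fluorescence monitored at Ex 305 nm / Em 420 nm, and activity expressed as % residual activity.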

[3] = Inhibition of Mycobacterium tuberculosis salicylate synthase expressed in Escherichia coli BL21 cells using chorismic acid as substrate by fluorimetric assay
Outline: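 Purified recombinant enzyme, 1–2 μM, in 50 mM Hepes pH 7.5, 5 mM MgCl₂ at 37 °C, with 50 μM chorismic acid. Fluorescence read at Ex 305 nm / Em 420 nm. Run only for compounds with residual activity below 30 % at 100 μM. Activity measured across 0.1–200 μM inhibitor and IC50 fitted as A[I] = A[0]·(1 − [I]/([I]+IC50)).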

[4] = Inhibition of Mycobacterium abscessus ATCC 19977 salicylate synthase expressed in Escherichia coli BL21 (DE3) cells using chorismic acid as substrate by fluorimetric assay; parameters: species or system Mycobacteroides abscessus
Outline: (§1)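 Purified enzyme (IMAC plus gel filtration) at 1–2 μM in 50 mM Hepes pH 7.5, 5 mM MgCl₂, 37 °C, with 50 μM chorismic acid; fluorimetric read-out at Ex 305 / Em 420 nm. IC50 measured over 0.1–200 μM inhibitor for compounds leaving under 30 % residual activity at 100 μM, fitted as A[I] = A[0]·(1 − [I]/([I]+IC50)).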

[5] = Inhibition of Mycobacterium abscessus ATCC 19977 salicylate synthase expressed in Escherichia coli BL21 (DE3) cells by fluorimetric assay; parameters: species or system Mycobacteroides abscessus; outline: as §1
[6] = Inhibition of Mycobacterium abscessus ATCC 19977 salicylate synthase expressed in Escherichia coli BL21 (DE3) cells using chorismic acid as substrate in presence of BSA by fluorimetric assay; parameters: species or system Mycobacteroides abscessus
Outline: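 IC50 determined in the standard fluorimetric chorismate assay (1–2 μM enzyme, 50 mM Hepes pH 7.5, 5 mM MgCl₂, 37 °C, 50 μM chorismic acid, Ex 305 / Em 420 nm) with 0.1 mg/mL BSA added.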

[7] = Inhibition of Mycobacterium abscessus ATCC 19977 salicylate synthase expressed in Escherichia coli BL21 (DE3) cells using chorismic acid as substrate in presence of DTT by fluorimetric assay; parameters: species or system Mycobacteroides abscessus
Outline: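 IC50 determined in the standard fluorimetric chorismate assay (1–2 μM enzyme, 50 mM Hepes pH 7.5, 5 mM MgCl₂, 37 °C, 50 μM chorismic acid) with 100 μM DTT added to rule out cysteine reactivity.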

[8] = Inhibition of Mycobacterium abscessus ATCC 19977 salicylate synthase expressed in Escherichia coli BL21 (DE3) cells using chorismic acid as substrate in presence of Triton X-100 by fluorimetric assay; parameters: species or system Mycobacteroides abscessus
Outline: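 IC50 determined in the standard fluorimetric chorismate assay (1–2 μM enzyme, 50 mM Hepes pH 7.5, 5 mM MgCl₂, 37 °C, 50 μM chorismic acid) with 0.01 % (v/v) Triton X-100 added as detergent.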

[9] = Cytotoxicity against human fibroblast assessed as viable cells at 10 uM incubated for 96 hrs by MTS assay relative to control; assay type: toxicity, cell-based; details: human fibroblasts, read-out: Activity
Outline: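 Juvenile human foreskin fibroblasts grown in DMEM with 10 % FBS, 1 % L-glutamine and penicillin/streptomycin; 1 × 10⁴ cells/well, treated after 24 h at 0.5, 1, 5 and 10 μM. After 96 h, viability read by MTS at 490 nm and expressed as percent of untreated cells; three independent experiments.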

Row | SMILES | Activity [1] | Activity [2] | IC50 [3] | IC50 [4] | other results
1 | NS(=O)(=O)c1cccc(-c2cccc(C(=O)O)c2)c1 | 89.4% |  |  |  | 
2 | CS(=O)(=O)c1cccc(-c2ccc(C(=O)O)o2)c1 | 5.4% | 25.8% | 34.9 µM | 3.6 µM | 
3 | O=C(O)c1ccc(-c2ccc(C(F)(F)F)cc2C(F)(F)F)o1 |  |  |  |  | IC50 [5]: ~5 µM
4 | O=C(O)c1ccc(-c2cccc(O)c2)o1 | 65% | 70.4% |  |  | 
5 | N#Cc1cccc(-c2ccc(C(=O)O)o2)c1 | 3.2% | 3.1% | 6.3 µM | 12.1 µM | 
6 | NS(=O)(=O)c1cccc(-c2ccc(C(=O)O)o2)c1 | 0.6% | 28.6% | 39.7 µM | 2.6 µM | IC50 [6]: 2.8 µM; IC50 [7]: 3.3 µM; IC50 [8]: 2.8 µM; viability at 96 h, 10 µM [9]: 99.5%
7 | O=C(O)c1cccc(-c2ccc(C(=O)O)o2)c1 | 33.3% | 27.2% | 35.2 µM |  | 
8 | NS(=O)(=O)c1ccccc1-c1ccc(C(=O)O)o1 | 97.1% |  |  |  | 
9 | COC(=O)c1ccc(-c2cccc(S(N)(=O)=O)c2)o1 | 55.3% |  |  |  | 
10 | NS(=O)(=O)c1ccc(-c2ccc(C(=O)O)o2)cc1 | 16% |  |  | 19.3 µM | 
11 | O=C(O)c1ccc(-c2cccc(C(F)(F)F)c2)o1 | 35% | 42% |  |  | 
12 | CNC(=O)c1cccc(-c2ccc(C(=O)O)o2)c1 | 53.3% | 84% |  |  | 
13 | Nc1cccc(-c2ccc(C(=O)O)o2)c1 | 48.3% | 65.8% |  |  | 
14 | NC(=O)c1cccc(-c2ccc(C(=O)O)o2)c1 | 25.8% | 20.9% | 31.4 µM | 42.9 µM | 
15 | Cc1cccc(-c2ccc(C(=O)O)o2)c1 | 54.7% | 104% |  |  | 
16 | O=C(O)c1ccc(-c2cccc(Cl)c2)o1 | 88.3% | 102% |  |  | 
